These results are taken from publication PMC8992017 (Journal of medicinal chemistry, 2019).

In data set [1] the test system is NF-κB. The data set is described as follows: NF-κB activation in THP1-Blue NF-κB reporter cells. It is filed as cell-based. Conditions: for NF-κB activity (in words): compound 5 μM + LPS, compared with compound 1. A digest of the protocol:
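THP1-Blue NF-κB cells at 10^5/well in RPMI with 10% FBS, pen/strep and Normocin. Test compound (1 mM DMSO stock) was diluted into LPS medium, giving final 5 μM compound ([…]), with LPS co-added. After 20 h, supernatant SEAP was measured colorimetrically with QuantiBlue at 630 nm. Two-point normalized: reference sulfonamide + LPS = 200%, LPS alone = 100%; mean ± SEM.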

The test system of data set [2] is ISRE. Nature of the data set: ISRE activity in ISRE-bla THP-1 reporter cells. It is filed as cell-based. The following applies: for ISRE activity (in words): compound 5 μM + IFN-α, compared with compound 1. The essentials: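 ISRE-bla THP-1 cells at 5×10^4/well in RPMI with 10% dialyzed FBS, 0.1 mM non-essential amino acids, 1 mM pyruvate and pen/strep. Test compound (1 mM DMSO stock) was diluted in IFN-α medium, giving final 5 μM compound ([…]) and final 100 U/mL IFN-α. Incubation 16 h, then CCF4-AM FRET substrate 3 h at RT in the dark. Excitation 405 nm; background-subtracted 465/535 nm emission ratio. Two-point normalized: reference sulfonamide + IFN-α = 200%, IFN-α alone = 100%; mean ± SEM.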

The subject of data set [3] is C57BL/6 (wild-type, WT) mice. Type of data set: in vivo. Conditions: for systemic toxicity, as indicated by behavior change or weight loss (in words): mice co-immunized with MPLA, ovalbumin and compound; for OVA-specific IgG antibody titers versus MPLA alone (in words): mice, n=8 per group, intramuscular, ovalbumin 20 μg/animal + MPLA + compound, days 0 and 21. The essentials:
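Female/male not stated; C57BL/6 wild-type mice aged 7–9 weeks, 8 per group. Test compound mixed with ovalbumin (20 μg/animal) and MPLA and injected into the gastrocnemius muscle on days 0 and 21. Mice then bled, and serum OVA-specific IgG titres measured by ELISA. Data given as mean ± SEM.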

For data set [4], the system named is NF-κB. Conditions: compound alone, without LPS; cited from earlier work.
In data set [5] the test system is ISRE. The following applies: compound alone, without IFN-α; cited from earlier work.
A short description of data set [6]: Stability of compound in DMSO stock and in assay media. Type of data set: physicochemical.

As for `CCOc1ccc(S(=O)(=O)Nc2cc(OC)c(Cl)cc2OC)cc1` [Compound 1, N-(4-chloro-2,5-dimethoxyphenyl)-4-ethoxybenzenesulfonamide], the “mean SEAP response in NF-κB assay” value in data set [1] (compound 1 + LPS, raw value used for normalization, mean ± SEM) amounted to 3.44 ± 0.08 µg/mL. In addition, in data set [2] (compound 1 + IFN-α, raw value used for normalization, mean ± SEM), the “mean emission ratio in ISRE assay” value came to 1.88 ± 0.04 µg/mL. Besides, in data set [3], the “systemic toxicity, as indicated by behavior change or weight loss (in words)” value is recorded as “without demonstrable systemic toxicity” and the “OVA-specific IgG antibody titers versus MPLA alone (in words)” value was “statistically significant increases”. The “NF-κB activity when tested alone (in words)” value in data set [4] is given as “did not possess any NF-κB or ISRE activity”. Also, the “ISRE activity when tested alone (in words)” value in data set [5] is listed as “did not possess any NF-κB or ISRE activity”.

For the compound `CCOc1ccc(S(=O)(=O)N(C)c2cc(OC)c(Cl)cc2OC)cc1` [Compound 33, N-(4-chloro-2,5-dimethoxyphenyl)-4-ethoxy-N-methylbenzenesulfonamide], in data set [3], the “systemic toxicity, as indicated by behavior change or weight loss (in words)” value is on record as “without demonstrable systemic toxicity” and the “OVA-specific IgG antibody titers versus MPLA alone (in words)” value was “statistically significant increases”.

Take `C#CCN(c1cc(OC)c(Cl)cc1OC)S(=O)(=O)c1ccc(OCC)cc1` [Compound 42, N-(4-chloro-2,5-dimethoxyphenyl)-4-ethoxy-N-(prop-2-yn-1-yl)benzenesulfonamide]: the “NF-κB activity (in words)” value in data set [1] is reported as “retained activity almost equivalent to that of compound 1”. The “ISRE activity (in words)” value in data set [2] is “retained activity almost equivalent to that of compound 1”.

As to `C#CCCN(c1cc(OC)c(Cl)cc1OC)S(=O)(=O)c1ccc(OCC)cc1` [Compound 43, N-(but-3-yn-1-yl)-N-(4-chloro-2,5-dimethoxyphenyl)-4-ethoxybenzenesulfonamide], the “NF-κB activity (in words)” value in data set [1] was “retained activity almost equivalent to that of compound 1”. In addition, in data set [2], the “ISRE activity (in words)” value is recorded as “retained activity almost equivalent to that of compound 1”.

Take `C#CCCCN(c1cc(OC)c(Cl)cc1OC)S(=O)(=O)c1ccc(OCC)cc1` [Compound 44, N-(4-chloro-2,5-dimethoxyphenyl)-4-ethoxy-N-(pent-4-yn-1-yl)benzenesulfonamide]: the “NF-κB activity (in words)” value in data set [1] was “retained activity almost equivalent to that of compound 1”. Also, the “ISRE activity (in words)” value in data set [2] is “retained activity almost equivalent to that of compound 1”.

On to `C#CCOCCOCCOCCN(c1cc(OC)c(Cl)cc1OC)S(=O)(=O)c1ccc(OCC)cc1` [Compound 45, N-(4-chloro-2,5-dimethoxyphenyl)-4-ethoxy-N-(2-(2-(2-(prop-2-yn-1yloxy)ethoxy)ethoxy)ethyl)benzenesulfonamide], for which the “NF-κB activity (in words)” value in data set [1] is listed as “too long to retain activity”. Further, the “ISRE activity (in words)” value in data set [2] is recorded as “too long to retain activity”.

On to `CCOc1ccc(S(=O)(=O)N(Cc2ccccc2)c2cc(OC)c(Cl)cc2OC)cc1` [Compound 46, N-benzyl-N-(4-chloro-2,5-dimethoxyphenyl)-4-ethoxybenzenesulfonamide], for which the “NF-κB activity (in words)” value in data set [1] is recorded as “potent analogs”. The “ISRE activity (in words)” value in data set [2] was “potent analogs”.

`CCOc1ccc(S(=O)(=O)N(CCc2ccccc2)c2cc(OC)c(Cl)cc2OC)cc1` [Compound 47, N-(4-chloro-2,5-dimethoxyphenyl)-4-ethoxy-N-phenethylbenzenesulfonamide]: the “NF-κB activity (in words)” value in data set [1] is reported as “potent analogs”. Moreover, in data set [2], the “ISRE activity (in words)” value is “potent analogs”.

`CCOc1ccc(S(=O)(=O)N(C(C)=O)c2cc(OC)c(Cl)cc2OC)cc1` [Compound 48, N-(4-chloro-2,5-dimethoxyphenyl)-N-((4-ethoxyphenyl)sulfonyl)acetamide]: the “ISRE activity (in words)” value in data set [2] was “active”. Also, the “stability of stock in DMSO (in words)” value in data set [6] is on record as “stable”.

As to `CCOC(=O)CN(c1cc(OC)c(Cl)cc1OC)S(=O)(=O)c1ccc(OCC)cc1` [Compound 49, Ethyl N-(4-chloro-2,5-dimethoxyphenyl)-N-((4-ethoxyphenyl)sulfonyl)glycinate], the “NF-κB activity (in words)” value in data set [1] was “retained dual NF-κB and ISRE activities”. Besides, the “ISRE activity (in words)” value in data set [2] was “retained dual NF-κB and ISRE activities”.

Take `CCOC(=O)CCCN(c1cc(OC)c(Cl)cc1OC)S(=O)(=O)c1ccc(OCC)cc1` [Compound 50, Ethyl 4-((N-(4-chloro-2,5-dimethoxyphenyl)-4-ethoxyphenyl)sulfonamido)butanoate]: the “NF-κB activity (in words)” value in data set [1] was “retained dual NF-κB and ISRE activities”. Also, the “ISRE activity (in words)” value in data set [2] is “retained dual NF-κB and ISRE activities”.

With `CCOc1ccc(S(=O)(=O)N(CCCO)c2cc(OC)c(Cl)cc2OC)cc1` [Compound 51, N-(4-chloro-2,5-dimethoxyphenyl)-4-ethoxy-N-(3-hydroxypropyl)benzenesulfonamide], the “NF-κB activity (in words)” value in data set [1] was “retained activity in both the assays”. For the same compound, in data set [2], the “ISRE activity (in words)” value is “retained activity in both the assays”.

With `CCOc1ccc(S(=O)(=O)N(CCCNC(=O)OC(C)(C)C)c2cc(OC)c(Cl)cc2OC)cc1` [Compound 52, tert-Butyl (3-((N-(4-chloro-2,5-dimethoxyphenyl)-4-ethoxyphenyl)sulfonamido)propyl)carbamate], the “NF-κB activity (in words)” value in data set [1] is “reduction in activity”. The “ISRE activity (in words)” value in data set [2] is reported as “reduction in activity”.

Take `CCOc1ccc(S(=O)(=O)N(CCCC(=O)O)c2cc(OC)c(Cl)cc2OC)cc1` [Compound 53, 4-((N-(4-chloro-2,5-dimethoxyphenyl)-4-ethoxyphenyl)sulfonamido)butanoic acid]: the “NF-κB activity (in words)” value in data set [1] is “retaining the NF-κB activity”. In data set [2], the “ISRE activity (in words)” value is “reduction in ISRE activity”.

On to `CCNC(=O)CCCN(c1cc(OC)c(Cl)cc1OC)S(=O)(=O)c1ccc(OCC)cc1` [Compound 54, 4-((N-(4-chloro-2,5-dimethoxyphenyl)-4-ethoxyphenyl)sulfonamido)-N-ethylbutanamide], for which, in data set [1], the “NF-κB activity (in words)” value is “retaining the NF-κB activity”. Further, the “ISRE activity (in words)” value in data set [2] is reported as “reduction in ISRE activity”.

`CCOc1ccc(S(=O)(=O)N(CCCN)c2cc(OC)c(Cl)cc2OC)cc1.Cl` [Compound 55, N-(3-aminopropyl)-N-(4-chloro-2,5-dimethoxyphenyl)-4-ethoxybenzenesulfonamide hydrochloride]: the “NF-κB activity (in words)” value in data set [1] is “recovered”. For the same compound, the “ISRE activity (in words)” value in data set [2] was “recovered”.

As to `CCOc1ccc(S(=O)(=O)N(CCCNC(=O)CCCCCNC(=O)c2ccc3c(c2)C(=O)OC32c3ccc(O)cc3Oc3cc(O)ccc32)c2cc(OC)c(Cl)cc2OC)cc1` [Compound 56, N-(6-((3-((N-(4-chloro-2,5-dimethoxyphenyl)-4-ethoxyphenyl)sulfonamido)propyl)amino)-6-oxohexyl)-3’,6’-dihydroxy-3-oxo-3H-spiro[isobenzofuran-1,9’-xanthene]-5-carboxamide], in data set [1], the “NF-κB activity (in words)” value was “completely inactive”. In data set [2], the “ISRE activity (in words)” value was “completely inactive”.

As for `CCOc1ccc(S(=O)(=O)N(CCCNC(=O)CCCC[C@H]2SC[C@H]3NC(=O)N[C@H]32)c2cc(OC)c(Cl)cc2OC)cc1` [Compound 58, N-(3-((N-(4-chloro-2,5-dimethoxyphenyl)-4-ethoxyphenyl)sulfonamido)propyl)-5-((3aR,4R,6aS)-2-oxohexahydro-1H-thieno[3,4-d]imidazol-4-yl)pentanamide], in data set [1], the “NF-κB activity (in words)” value is recorded as “equipotent to compound 1”. In data set [2], the “ISRE activity (in words)” value is on record as “equipotent to compound 1”.

With `CCOc1ccc(S(=O)(=O)Nc2cc(OC)c(N=[N+]=[N-])cc2OC)cc1` [Compound 59, N-(4-azido-2,5-dimethoxyphenyl)-4-ethoxybenzenesulfonamide], the “NF-κB activity (in words)” value in data set [1] is given as “potent”. For the same compound, in data set [2], the “ISRE activity (in words)” value is on record as “potent”.

`COc1ccc(S(=O)(=O)Nc2cc(OC)c(Cl)cc2OC)cc1N` [Compound 60, 3-Amino-N-(4-chloro-2,5-dimethoxyphenyl)-4-methoxybenzenesulfonamide]: the “NF-κB activity (in words)” value in data set [1] was “resurgence of activity”. Besides, the “ISRE activity (in words)” value in data set [2] was “resurgence of activity”.

With `C#CCN(c1cc(OC)c(N=[N+]=[N-])cc1OC)S(=O)(=O)c1ccc(OCC)cc1` [Compound 62, N-(4-azido-2,5-dimethoxyphenyl)-4-ethoxy-N-(prop-2-yn-1-yl)benzenesulfonamide], in data set [1], the “NF-κB activity (in words)” value is on record as “very potent”. In addition, the “ISRE activity (in words)” value in data set [2] was “very potent”.

Consider `CCOc1ccc(S(=O)(=O)N(CCCNC(=O)CCCC[C@H]2SC[C@H]3NC(=O)N[C@H]32)c2cc(OC)c(N=[N+]=[N-])cc2OC)cc1` [Compound 64, N-(3-((N-(4-azido-2,5-dimethoxyphenyl)-4-ethoxyphenyl)sulfonamido)propyl)-5((3aR,4R,6aS)-2-oxohexahydro-1H-thieno[3,4-d]imidazol-4-yl)pentanamide], for which the “NF-κB activity (in words)” value in data set [1] is given as “relatively weak activity”. Also, the “ISRE activity (in words)” value in data set [2] is “relatively weak activity”.
